# Compounds with a hit are over-represented: about 2.9% of the library has one in this group of screens.
# HIV Env fusion: HIV envelope-mediated fusion inhibition; HeLa-JRFL Env/CEM21 cell fusion, luciferase; inhibition, % at 12.3 µM; actives 1.1% (n = 360,000); AID 651610;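 active = mean replicate inhibition score of at least 50 and every replicate individually at or above 50; inconclusive = only one of the two criteria met; inactive = mean below 50 and not all replicates reaching 50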;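 note: 0% = plate neutral controls and 100% = maraviroc near 300 nM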
# PAX8 inh HTS: inhibitors of PAX8 transcriptional activity in RMG-I cells; RMG-I TPO-luciferase reporter, SteadyGlo, 24 h; inhibition, % at 12.6 µM; actives 1.2% (n = 360,000); AID 652154;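 active = mean replicate inhibition at least 60% with every replicate also reaching 60%; inconclusive = only one of the two criteria is met; inactive = mean below 60% and not all replicates reaching 60%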;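 note: luciferase light reporting Pax8 driven TPO promoter activity; plate controls were median of neutral control wells for no effect and mitoxantrone controls for full effect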
# dFosB act-1: activators of mouse delta FosB homodimer; P13346; purified delta FosB, TAMRA-CDK5 oligo fluorescence polarization; percent of positive-control signal above neutral wells; activation, % at 25 µM; actives 0.99% (n = 340,000); AID 493131;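 active = mean activation above about 17%, with every replicate also reaching it, limit read from the data, passing the limit was not always enough; inconclusive = only one of the two conditions met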
# INS-1E GSIS act: GLuc luminescence reporter in INS-1E cells, primary screen for activators of glucose-dependent secretion of insulin; INS-1E GLuc reporter insulin secretion, 2-3 h; activation, % at 16.6 µM; actives 0.61% (n = 370,000);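 active = lowest replicate activation of at least 40%, so every replicate reaches that level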;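 note: 0% = median of neutral control wells and 100% = median of IBMX positive control wells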
# CDK5 p35 inh: inhibitors of human CDK5/p35 kinase. Q00535+Q15078. Recombinant CDK5/p35, ADP-Glo luminescence, 60 min. inhibition, % at 10 µM. actives 0.01% (n = 330,000). AID 488839;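 active = highest replicate inhibition of at least 50% and at least 75% of replicates reaching 50%; inconclusive = only one of the two criteria met; inactive = both criteria failed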;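 note: plate controls were DMSO neutral control for no effect and GW8510 at 10 µM for full effect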
# Target sequence (Q00535 whole entry, looked up): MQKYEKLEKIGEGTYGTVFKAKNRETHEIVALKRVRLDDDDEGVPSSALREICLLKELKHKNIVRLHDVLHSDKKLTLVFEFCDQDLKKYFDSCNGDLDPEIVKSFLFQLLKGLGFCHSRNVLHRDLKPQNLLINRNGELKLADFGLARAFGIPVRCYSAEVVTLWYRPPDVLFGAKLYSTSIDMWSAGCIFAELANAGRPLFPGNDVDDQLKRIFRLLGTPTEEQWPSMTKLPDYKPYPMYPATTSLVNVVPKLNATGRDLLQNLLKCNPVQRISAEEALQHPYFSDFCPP
# Target sequence (Q15078 whole entry, looked up): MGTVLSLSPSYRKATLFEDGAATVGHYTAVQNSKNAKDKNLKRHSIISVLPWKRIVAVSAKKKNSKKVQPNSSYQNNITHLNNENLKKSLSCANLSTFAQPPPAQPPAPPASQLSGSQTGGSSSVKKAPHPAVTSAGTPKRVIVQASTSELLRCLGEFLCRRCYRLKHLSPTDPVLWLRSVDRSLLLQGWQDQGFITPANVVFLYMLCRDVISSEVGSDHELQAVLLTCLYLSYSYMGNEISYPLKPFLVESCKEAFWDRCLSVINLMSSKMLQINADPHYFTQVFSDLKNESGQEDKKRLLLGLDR
# Cneo AK release: Cryptococcus neoformans lysis via adenylate kinase release; C. neoformans lysis, adenylate kinase release luminescence, 4 h; normalised: neutral wells 0, clomiphene wells 100; lysis activity, % at 15 µM; actives 0.2% (n = 360,000);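 active = mean lysis activity across replicates of at least 80%, whatever share of replicates individually reach that level; inactive = mean lysis activity below 80%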
#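 Assay system: Cryptococcus neoformans yeast cells / Dosing: single-point compound dose / Timing: 4 h at 37 °C static, read 1 h later / Measured by: luminescence of released adenylate kinase using an AK detection reagent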
# dFosB act-2: enhances mouse delta FosB homodimer binding to DNA; shares compounds with dFosB act-1; purified delta FosB, TAMRA-CDK5 oligo fluorescence polarization; normalised: neutral wells 0, positive control 100; activation, % at 24.9 µM; 2,400 tested, under 10 active; AID 588690;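 active = highest replicate activation at or above 34% and every replicate reaching that threshold; inconclusive = meets only one of the two criteria; inactive = meets neither criterion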;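 note: higher polarization means more probe DNA bound by delta FosB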
# * hit, by the source's call; ? = inconclusive; . = not tested or not shown; [ ] = another dose, or the depositor's remark.
SMILES,HIV Env fusion,PAX8 inh HTS,dFosB act-1,INS-1E GSIS act,CDK5 p35 inh,Cneo AK release,dFosB act-2
Cc1ccc(S(=O)(=O)N(C)C[C@@H]2Oc3c(NC(=O)NC4CCCCC4)cccc3C(=O)N([C@@H](C)CO)C[C@@H]2C)cc1,-9.8[16.7 µM],20.7,.,-4.3,.,-5.2,.
C[C@H]1CN([C@@H](C)CO)C(=O)c2cc(NC(=O)Nc3cccc4ccccc34)ccc2O[C@@H]1CN(C)C(=O)Nc1ccccc1,.,17.6,.,8.0,.,-0.5,.
Cc1ccc(-c2nnn(CC(=O)N(Cc3ccccc3)C(C(=O)NC3CCCC3)c3ccncc3)n2)o1 (stereo not given),.,.,33.4*,.,-1.8,-3.3,0.0
O=C(C[C@@H]1C=C[C@@H](NC(=O)c2ccccc2)[C@H](CO)O1)Nc1ccc(-c2ccccc2)cc1,16.1[16.7 µM],-3.2,.,6.3,.,0.3,.
COc1ccc(S(=O)(=O)N(C)C[C@H]2Oc3ccc(NC(=O)CCCN(C)C)cc3C(=O)N([C@H](C)CO)C[C@H]2C)cc1,.,11.9,.,7.8,.,0.8,.
CO[C@H]1CN(C)C(=O)c2cc(NC(=O)c3cccc(Oc4ccccc4)c3)ccc2OC[C@@H](C)NC[C@H]1C,.,.,.,-6.7,.,.,.
Cc1nnc(NC(=O)c2ccc(-c3cccc(C(F)(F)F)c3)o2)s1,-53.8,.,30.4*,.,-0.4,21.4,?
C/C(=N\NC(=O)COc1ccccc1[N+](=O)[O-])c1cccc(NC(=O)c2ccncc2)c1,-25.2,8.6,21.3*,22.6,0.8,-0.7,3.0
C[C@H]1CN([C@@H](C)CO)C(=O)c2cccc(NC(=O)c3ccc(-c4nccs4)cc3)c2O[C@@H]1CN(C)Cc1ccc(C(=O)Nc2ccccc2N)cc1,-30.9[16.7 µM],.,.,18.4,.,1.4,.
COc1nc(N/N=C/c2ccc(-c3ccccc3[N+](=O)[O-])o2)nc(N2CCOCC2)n1,4.5,4.4,3.1,38.0,1.5,-2.1,.
CCCN(CCC)CCCNC(=S)Nc1ccc2nc(N3CCCC3)cc(C)c2c1,3.9,5.3,36.2*,7.1,1.0,0.9,?
CN1C[C@H]2[C@@H](c3ccccc31)[C@@H](CO)N2C(=O)C1CCCC1,.,5.8,.,-10.1,.,-0.1,.
C[C@@H]1CN([C@@H](C)CO)S(=O)(=O)c2ccc(C#Cc3ccccn3)cc2O[C@@H]1CN(C)Cc1ccccc1,-11.4[16.7 µM],.,.,-2.1,.,0.2,.
CCc1ccc(-c2cc(C(=O)N/N=C/c3c[nH]c4ccccc34)[nH]n2)cc1,-246.7,-5.2,-3.4,.,0.6,-1.9,.
O=C(N/N=C\c1cccc(Cl)c1)c1ccc(Cn2cccn2)o1,.,-3.0,-17.6,2.6,-0.2,-3.1,.
O=C(Nc1cccc(S(=O)(=O)NCc2ccco2)c1)c1cc(-c2ccc(F)cc2)nc2ccccc12,17.6,9.8,-8.9,0.2,-3.9,-2.0,.
O=C(Nc1ccc(NC(=O)c2cc3ccccc3o2)cc1)c1ccc2c(c1)OCCO2,26.5,-0.6,42.5*,20.3,1.6,.,-1.1
CCCc1cn(CC[C@@H]2CC[C@@H](NS(=O)(=O)c3ccc(-c4ccccc4)cc3)[C@@H](CO)O2)nn1,-2.6[16.7 µM],14.1,.,-20.7,.,33.6,.
C[C@H]1CN([C@@H](C)CO)C(=O)c2cccc(NS(=O)(=O)c3ccccc3)c2O[C@H]1CN(C)Cc1ccc(Cl)c(Cl)c1,-30.6[16.7 µM],-28.3,.,-29.3,.,-2.2,.
O=C(Cc1sc(-c2ccccc2Cl)nc1-c1ccccc1)Nc1ccc(F)cc1,.,.,25.5*,.,-0.9,.,-1.0
Cc1ccc2oc(C(=O)N3CCCCCC3)c(C)c2c1,.,.,1.3,4.9,2.6,1.1,.
O=C(/C=C/c1cccs1)Nc1cccc(NC(=O)/C=C/c2cccs2)n1,-17.9,-11.1,21.2*,.,-3.1,-22.0,-5.6
COc1ccc2c3c([nH]c2c1)[C@H](CO)N(C(=O)c1ccc(F)cc1)CC31CCN(C(=O)Nc2ccc(F)cc2)CC1,.,7.2,.,-16.3,.,.,.
Cc1ccc2c(c1)CC(C)N2S(=O)(=O)c1nnc(NC(=O)CC(C)C)s1 (stereo not given),-2.1,7.9,26.7*,31.1,-1.3,-0.8,1.2
CCCC(C(=O)NC1CCCC1)N(C(=O)c1snc(C(N)=O)c1N)c1ccc(F)cc1 (stereo not given),9.1,3.8,24.1*,10.0,0.8,3.0,1.7
SMILES,HIV Env fusion,PAX8 inh HTS,dFosB act-1,INS-1E GSIS act,CDK5 p35 inh,Cneo AK release,dFosB act-2
Cc1ccccc1NC(=O)CSc1nc(-c2ccccc2)cc(=O)[nH]1,2.7,9.2,12.0,3.4,0.6,-1.1,.
Cc1c(NC(=O)c2cc(-n3cnnc3)ccc2Cl)cccc1-c1nc2ccccc2s1,-241.0,.,31.5*,.,-3.1,-1.8,-0.5
C[C@H](CO)N1C[C@H](C)[C@H](CN(C)C(=O)Nc2cccc3ccccc23)Oc2ccc(NS(=O)(=O)c3ccc(F)cc3)cc2C1=O,-17.4[16.7 µM],.,.,-22.0,.,1.2,.
CC(C)C#Cc1cnc2c(c1)C(=O)N([C@H](C)CO)C[C@@H](C)[C@H](CN(C)C(=O)c1cnccn1)O2,-22.5[16.7 µM],.,.,1.5,.,-0.8,.
O=C(CN1C(=O)/C(=C/c2ccc(C(F)(F)F)cc2)Sc2ccccc21)NCCCN1CCOCC1,5.6,-4.1,25.1*,-18.8,2.0,3.1,0.4
O=C(Cn1nnc(-c2ccccc2F)n1)Nc1cccc2ncccc12,.,.,26.0*,.,3.0,-1.5,5.7
CO[C@@H]1CN(C)C(=O)c2ccc(NC(=O)Nc3ccc(Cl)cc3)cc2OC[C@@H](C)N(C(=O)Nc2c(C)noc2C)C[C@H]1C,.,3.3,.,-23.5,.,11.1,.
C[C@@H]1CN([C@H](C)CO)S(=O)(=O)c2ccc(-c3cccc(F)c3)cc2O[C@@H]1CN(C)S(C)(=O)=O,-1.8[16.7 µM],39.7,.,-9.3,.,-1.6,.
C[C@H](CO)N1C[C@H](C)[C@H](CN(C)Cc2ccc(Oc3ccccc3)cc2)Oc2ccc(NC(=O)Cc3ccccc3)cc2CC1=O,-4.3[16.7 µM],47.2,.,-14.5,.,1.4,.
CCCCN(CC)CCCNC(=S)Nc1ccc2nc(N3CCN(C)CC3)cc(C)c2c1,-8.6,-18.3,14.5,10.3,1.6,-1.4,.
O=C(C[C@H]1C=C[C@@H](NC(=O)Nc2ccccc2)[C@@H](CO)O1)NCc1ccccn1,14.7[16.7 µM],7.7,.,15.2,.,1.6,.
Cc1c(Cl)cccc1NC(=O)CC1Sc2ccccc2NC1=O (stereo not given),-1.4,8.2,46.4*,-13.8,-1.0,-3.5,1.8
C/C=C/c1ccc2c(c1)O[C@@H](CN(C)C(=O)COC)[C@@H](C)CN([C@@H](C)CO)S2(=O)=O,7.1[16.7 µM],.,.,33.4,.,-8.1,.
CC(=O)c1sc(NC(=O)c2ccc(Cl)cc2)nc1C,-61.2,-59.1,34.4*,-9.7,0.6,.,1.8
Oc1ccc(Cl)cc1-c1cc(-c2cccc(Br)c2)n[nH]1,46.4,.,45.7*,.,-0.1,-0.3,-0.5
Cc1ccc(S(=O)(=O)N2CCCCC2)cc1,16.8,18.9,3.2,13.8,0.1,-3.3,.
Cc1ccc(S(=O)(=O)CCC(=O)Nc2sccc2C(N)=O)cc1,-13.6,8.2,-7.5,-5.5,0.8,-1.1,.
O=C(Nc1nc(-c2nc3ccccc3s2)cs1)c1ccco1,-65.9,-138.9,78.5*,6.7,-0.6,-1.4,3.5
